Results collected from several papers.
Each line is one published result; the experiments were not run side by side.
SLC22A11: Solute carrier family 22 member 11 (SLC22A11, Homo sapiens, UniProt Q9NSA0)
ADRA2A: Alpha-2A adrenergic receptor (ADRA2A, Homo sapiens, UniProt P08913)
CA1: Carbonic anhydrase 1 (CA1, Homo sapiens, UniProt P00915)
Protein phosphatase methylesterase 1: Protein phosphatase methylesterase 1 (Homo sapiens, UniProt Q9Y570)

N#Cc1c(Cl)c(Cl)c(Cl)c(C#N)c1Cl
IC50 (SLC22A11; transporter uptake, inhibitor): 7.3 µM

COc1cc2c(cc1OC)CN(CCc1ccc(NC(=O)c3cccc4c(=O)c5cccc(OC)c5[nH]c34)cc1)CC2
Ki (ADRA2A; cell-free assay): 1.37 µM

CC(=O)c1c(C)c2cnc(Nc3ccc(C4CCN(CCS(C)(=O)=O)CC4)cn3)nc2n(C2CCCC2)c1=O
IC50 (Cytochrome P450 2C19 (CYP2C19, Homo sapiens, UniProt P33261); enzyme activity, inhibitor; human, liver microsomes): > 10 µM

NC(=S)N/N=C1/c2ccccc2[C@@H]2[C@H]1[C@@H](c1ccoc1)[C@H](C(=O)c1ccco1)[C@H]2c1ccoc1
IC50 (Carbonic anhydrase 2 (CA2, Homo sapiens, UniProt P00918); enzyme activity, inhibitor, absorbance): 0.748 µM

O=C(Nc1ccc(C(F)(F)F)cc1)Nc1ccc2c(c1)C=CCP(=O)(O)O2
Ki (CA1; enzyme activity, inhibitor, stopped-flow): > 10 µM

CCCCC1CNC2CCc3ccc(OC)cc3C12 (racemic)
Ki (ADRA2A; ligand displacement, radioligand): 0.26 µM

O=C(Nc1ccc2c(c1)C=CCP(=O)(O)O2)Nc1ccccc1Br
Ki (CA1; enzyme activity, inhibitor, stopped-flow): > 10 µM

CC(C)C[C@H]1C(=O)N2CCC[C@H]2[C@]2(O)O[C@](NC(=O)[C@@H]3C=C4c5cccc6[nH]c(Br)c(c56)C[C@H]4N(C)C3)(C(C)C)C(=O)N12
IC50 (Synaptic vesicular amine transporter (SLC18A2, Homo sapiens, UniProt Q05940); transporter uptake, inhibitor): 4.85 µM

CC[C@H](C)[C@H](NC(=O)[C@H](CCCCNC(=O)CN(CCNC(=O)CN(CCNC(=O)CN(CCNC(=O)CN(CCNC(=O)[C@H](CCCNC(=N)N)NC(C)=O)C(=O)Cn1ccc(N)nc1=O)C(=O)Cn1cnc2c(=O)[nH]c(N)nc21)C(=O)Cn1cnc2c(=O)[nH]c(N)nc21)C(=O)Cn1ccc(N)nc1=O)NC(=O)[C@H](C)NC(=O)[C@H](CCCNC(=N)N)NC(=O)[C@H](CCCCN)NC(=O)[C@H](CCC(N)=O)NC(=O)[C@H](CCC(N)=O)NC(=O)[C@H](CC(N)=O)NC(=O)[C@@H](NC(=O)[C@H](CC(C)C)NC(=O)[C@H](CC(N)=O)NC(=O)[C@@H]1CCCN1C(=O)[C@H](CC(=O)O)NC(=O)[C@H](CC(C)C)NC(=O)[C@H](C)NC(=O)[C@H](CS)NC(=O)[C@H](CCCC(=O)NCCN(CC(=O)NCCN(CC(=O)NCCN(CC(=O)NCCN(CC(N)=O)C(=O)Cn1cnc2c(=O)[nH]c(N)nc21)C(=O)Cn1ccc(N)nc1=O)C(=O)Cn1ccc(N)nc1=O)C(=O)Cn1cnc2c(=O)[nH]c(N)nc21)NC(=O)[C@H](Cc1c[nH]c2ccccc12)NC(=O)[C@H](Cc1ccc(O)cc1)NC(=O)[C@H](CCCNC(=N)N)NC(=O)[C@H](CC(N)=O)NC(=O)[C@H](CCCNC(=N)N)NC(=O)[C@H](CC1CCCCC1)NC(=O)[C@H](CCC(=O)O)NC(=O)[C@H](CCCCN)NC(=O)[C@H](CO)NC(=O)[C@H](Cc1ccccc1)NC(C)=O)[C@@H](C)O)C(=O)N[C@@H](CCCNC(=N)N)C(=O)N[C@@H](CO)C(=O)N[C@H](C(=O)N[C@@H](Cc1ccc(O)cc1)C(=O)N[C@@H](CCC(=O)O)C(=O)N[C@@H](CCC(=O)O)C(N)=O)[C@@H](C)CC
Kd (Receptor tyrosine-protein kinase erbB-2 (ERBB2, Homo sapiens, UniProt P04626); binding, SPR): 0.00058 µM

O=P(Oc1ccccc1)(Oc1ccccc1)C(NCc1cncc2ccccc12)c1ccc(O)cc1 (stereo not drawn)
IC50 (Protein phosphatase methylesterase 1; enzyme activity, inhibitor; lysate): 15.5 µM

CCOC(=O)c1ccc(OC(=O)CCCCCN=C(N)N)cc1
IC50 (Tryptase gamma (Homo sapiens, UniProt Q9NRR2); enzyme activity, inhibitor): 1.99 µM

O=C(Nc1cccc(F)c1)Nc1ccc2c(c1)C=CCP(=O)(O)O2
Ki (CA1; enzyme activity, inhibitor, stopped-flow): > 10 µM

O=C(CP(=O)(Oc1ccccc1)Oc1ccccc1)N/N=C/c1ccncc1Br
IC50 (Protein phosphatase methylesterase 1; enzyme activity, inhibitor; lysate): 7 µM

O=C(Nc1ccc2c(c1)C=CCP(=O)(O)O2)c1ccc2ccccc2c1
Ki (CA1; enzyme activity, inhibitor, stopped-flow): > 10 µM

C[CH2][Hg][S]c1ccccc1C(=O)[O-].[Na+]
IC50 (SLC22A11; transporter uptake, inhibitor): 5 µM
